{"source": "ChEMBL document CHEMBL6182837", "about": "“Discovery and biological evaluation of nitrofuranyl-pyrazolopyrimidine hybrid conjugates as potent antimicrobial agents targeting Staphylococcus aureus and methicillin-resistant S. aureus” (RSC Med Chem, 2025)", "key": {"[1]": {"system": "Staphylococcus aureus", "test": "Bactericidal activity against Staphylococcus aureus ATCC 29213 assessed as reduction in bacterial count at 2 to 4 times MIC incubated for 2 hrs by time-kill assay"}, "[2]": {"test": "C0 in male Balb/c mouse at 1 mg/kg, iv by LC-MS/MS analysis", "format": "ADME, organism-based", "details": "in vivo", "in_short": "(§1)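 Balb/c mice dosed 1 mg kg−1 intravenously or 30 mg kg−1 orally (2.5 mg kg−1 oral also given); plasma PK parameters derived.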"}, "[3]": {"test": "AUC (0 to t) in male Balb/c mouse at 1 mg/kg, iv by LC-MS/MS analysis", "format": "ADME, organism-based", "details": "in vivo", "in_short": "as §1"}, "[4]": {"system": "Staphylococcus aureus", "test": "Additive antibacterial activity against Staphylococcus aureus ATCC 29213 assessed as fractional inhibitory concentration index at 0.02 ug/ml incubated up to 24 hrs in presence of ciprofloxacin by checkerboard analysis", "format": "functional", "details": "dose 0.02 µg/ml", "in_short": "(§2)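 Checkerboard microdilution in cation-adjusted MHB, done per CLSI. The compound and partner antibiotic were dissolved in DMSO. The antibiotic was serially diluted across the plate and the compound was twofold serially diluted into the wells to make the combinations. Each well received 0.1 ml of inoculum, a 0.5 McFarland suspension (1.5 × 10^8 CFU ml−1) diluted 1:100 in MHB. Plates were incubated 24 h at 37 °C, then read with Alamar blue (0.04%). FIC index was calculated.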"}, "[5]": {"system": "Staphylococcus aureus", "test": "Synergistic antibacterial activity against Staphylococcus aureus ATCC 29213 assessed as fractional inhibitory concentration index at 0.02 ug/ml incubated up to 24 hrs in presence of vancomycin by checkerboard analysis", "format": "functional", "details": "dose 0.02 µg/ml", "in_short": "as §2"}, "[6]": {"system": "Escherichia coli", "test": "Antibacterial activity against Escherichia coli ATCC 25922 incubated for 24 hrs by Alamar blue staining based microdilution method", "format": "functional"}, "[7]": {"system": "Staphylococcus aureus", "test": "Bactericidal activity against Staphylococcus aureus ATCC 29213 assessed as reduction in bacterial count at 2 to 4 times MIC incubated for 2 to 24 hrs by time-kill assay relative to control", "format": "functional", "set-up": "scale not given: the % may be the effect or the level left", "details": "time 2-24 hrs"}, "[8]": {"system": "Staphylococcus aureus", "test": "Synergistic bactericidal activity against Staphylococcus aureus ATCC 29213 assessed as reduction in bacterial count at 0.02 ug/ml measured after 24 hrs in presence of vancomycin by time-kill assay", "format": "functional, organism-based", "details": "dose 0.02 µg/ml", "in_short": "(§3)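 Time-kill with compound combined with vancomycin at synergistic concentrations (from checkerboard FIC) against S. aureus; CFU followed up to 8 h and at 24 h.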"}, "[9]": {"test": "Volume of distribution in male Balb/c mouse at 30 mg/kg, po by LC-MS/MS analysis", "format": "ADME, organism-based", "details": "in vivo", "in_short": "as §1"}, "[10]": {"test": "AUC (0 to t) in male Balb/c mouse at 30 mg/kg, po by LC-MS/MS analysis", "format": "ADME, organism-based", "details": "in vivo", "in_short": "as §1"}, "[11]": {"test": "Efflux ratio of permeability across basal to apical side over apical to basal side in human Caco-2 cells", "format": "ADME, cell-based"}, "[12]": {"test": "Lipophilicity, logP of compound", "format": "physicochemical", "details": "octanol/water"}, "[13]": {"system": "Staphylococcus aureus", "test": "Bactericidal activity against methicillin-resistant Staphylococcus aureus ATCC 15187 assessed as reduction in bacterial count at 1 to 4 times MIC by time-kill assay", "format": "functional, organism-based", "details": "time 2-24 hrs"}, "[14]": {"system": "Staphylococcus aureus", "test": "Synergistic bactericidal activity against Staphylococcus aureus ATCC 29213 assessed as reduction in bacterial count at 0.02 ug/ml incubated up to 8 hrs in presence of vancomycin by time-kill assay", "format": "functional", "details": "dose 0.02 µg/ml", "in_short": "as §3"}, "[15]": {"system": "Staphylococcus aureus", "test": "Antibacterial activity against methicillin-resistant Staphylococcus aureus ATCC 15187 infected in mouse RAW264.7 cells assessed as bacterial eradication by colony counting method based microdilution method", "format": "functional, organism-based", "in_short": "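RAW 264.7 macrophages infected with MRSA, then treated at multiples of MIC non-toxic to the cells, with vancomycin control; intracellular bacterial load counted as CFU ml−1; compared with infection control by one-way ANOVA.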"}, "[16]": {"system": "Staphylococcus aureus", "test": "Inhibition of biofilm formation of methicillin-resistant Staphylococcus aureus ATCC 15187 incubated for 27 hrs by absorbance based method", "format": "functional, organism-based"}, "[17]": {"test": "Clearance in male Balb/c mouse at 30 mg/kg, po by LC-MS/MS analysis", "format": "ADME, organism-based", "details": "in vivo", "in_short": "as §1"}, "[18]": {"system": "Staphylococcus aureus", "test": "Induction of resistance development in Staphylococcus aureus ATCC 29213 assessed as fold increase in MIC at 0.5 MIC measured after 20 passages relative to control", "format": "functional", "in_short": "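Bacteria were serially passaged for 20 days after exposure to a sublethal drug concentration. MIC was determined at each passage. Vancomycin and norfloxacin were run as control agents.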"}, "[19]": {"system": "Staphylococcus aureus", "test": "Induction of morphological disruption in methicillin-resistant Staphylococcus aureus ATCC 15187 incubated for 2 to 6 hrs by SEM analysis", "format": "functional, organism-based", "details": "time 2-6 hrs", "in_short": "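Bacteria incubated for 2 h and 6 h at 1×, 2× and 4× MIC, with vancomycin and daptomycin at 1× and 2× MIC and untreated cells; cell morphology imaged by scanning electron microscopy.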"}, "[20]": {"system": "Staphylococcus aureus", "test": "Antibacterial activity against Ciprofloxacin-sensitive Staphylococcus aureus […] by Alamar blue staining based analysis", "format": "functional"}, "[21]": {"system": "Staphylococcus aureus", "test": "Bacteriostatic activity against Staphylococcus aureus ATCC 29213 assessed as reduction in bacterial count at MIC incubated for 2 to 24 hrs by time-kill assay", "format": "functional", "details": "time 2-24 hrs"}, "[22]": {"system": "Staphylococcus aureus", "test": "Antibacterial activity against Staphylococcus aureus ATCC 29213 incubated for 24 hrs by Alamar blue staining based microdilution method", "format": "functional"}, "[23]": {"system": "Staphylococcus aureus", "test": "Additive antibacterial activity against Staphylococcus aureus ATCC 29213 assessed as fractional inhibitory concentration index at 0.02 ug/ml incubated up to 24 hrs in presence of rifampicin by checkerboard analysis", "format": "functional", "details": "dose 0.02 µg/ml", "in_short": "as §2"}, "[24]": {"test": "AUC (0 to infinity) in male Balb/c mouse at 30 mg/kg, po by LC-MS/MS analysis", "format": "ADME, organism-based", "details": "in vivo", "in_short": "as §1"}, "[25]": {"test": "Hemolytic activity in rabbit erythrocytes up to 200 ug/ml incubated for 4 hrs by absorbance based assay", "format": "toxicity, cell-based, Oryctolagus cuniculus", "details": "erythrocyte, dose < 200 µg/ml"}, "[26]": {"test": "Cmax in male Balb/c mouse at 30 mg/kg, po by LC-MS/MS analysis", "format": "ADME, organism-based", "details": "in vivo", "in_short": "as §1"}, "[27]": {"system": "Staphylococcus aureus", "test": "Induction of morphological disruption in Staphylococcus aureus ATCC 29213 incubated for 2 to 6 hrs by SEM analysis", "format": "functional, organism-based", "details": "time 2-6 hrs", "in_short": "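S. aureus incubated 2 h and 6 h with compound at 1×, 2×, 4× MIC, imaged by scanning electron microscopy; untreated, vancomycin and daptomycin (1×, 2× MIC) controls.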"}, "[28]": {"system": "Staphylococcus aureus", "test": "Induction of membrane permeabilization in methicillin-resistant Staphylococcus aureus ATCC 15187 at 1 to 8 times MIC measured after 80 mins by PI staining based analysis relative to control", "format": "functional", "details": "1.333 h", "in_short": "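Propidium iodide uptake measured over time in bacteria exposed to 1×, 2×, 4× and 8× MIC, with vancomycin 4× and 8× MIC and a blank control; percentage membrane permeabilization read up to 80 min.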"}, "[29]": {"system": "Staphylococcus aureus", "test": "Disruption of pre-formed biofilms of Staphylococcus aureus ATCC 29213 at 4 to 6 times MIC incubated for 24 hrs by absorbance based method relative to control", "format": "functional"}, "[30]": {"system": "Staphylococcus aureus", "test": "Induction of resistance development in Staphylococcus aureus ATCC 29213 at 0.5 MIC measured after […]", "format": "functional, organism-based", "details": "0.5 M", "in_short": "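Bacteria serially passaged under sublethal drug exposure over 20 days, with MIC redetermined at each passage; vancomycin and norfloxacin as controls.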"}, "[31]": {"test": "Clearance in male Balb/c mouse at 1 mg/kg, iv by LC-MS/MS analysis", "format": "ADME, organism-based", "details": "in vivo", "in_short": "as §1"}, "[32]": {"system": "Staphylococcus aureus", "test": "Antibacterial activity against methicillin-resistant Staphylococcus aureus ATCC 15187 incubated for 24 hrs by Alamar blue staining based microdilution method", "format": "functional"}, "[33]": {"test": "Drug metabolism in mouse liver microsomes", "format": "ADME, Microsome", "details": "read-out: Drug metabolism"}}, "note": "Active and inactive are the calls of the source. The rule behind the calls is not given here."}
{"smiles": "CCCc1nn(C)c2c(Nc3ccc(O)cc3)nc(-c3ccc([N+](=O)[O-])o3)nc12", "values": [{"measurement": "Activity", "setting": "[1]", "result": "Active"}, {"measurement": "C0", "setting": "[2]", "result": 552, "unit": "ng/mL"}, {"measurement": "AUC(0-t)", "setting": "[3]", "result": 90.8, "unit": "ng·h/mL"}, {"measurement": "fractional inhibitory concentration index (FICI)", "setting": "[4]", "result": 1}, {"measurement": "fractional inhibitory concentration index (FICI)", "setting": "[5]", "result": 0.5}, {"measurement": "MIC", "setting": "[6]", "result": "inactive"}, {"measurement": "Activity", "setting": "[7]", "result": 99.9, "unit": "%"}, {"measurement": "Activity", "setting": "[8]", "result": "inactive"}, {"measurement": "Vd", "setting": "[9]", "result": 4.75, "unit": "L/kg"}, {"measurement": "AUC(0-t)", "setting": "[10]", "result": 3150, "unit": "ng·h/mL"}, {"measurement": "efflux ratio", "setting": "[11]", "result": 1.3}, {"measurement": "logP", "setting": "[12]", "result": 2.92}, {"measurement": "Activity", "setting": "[13]", "result": "Time-dependent-effect"}, {"measurement": "Activity", "setting": "[14]", "result": ">10", "unit": "log10CFU"}, {"measurement": "Activity", "setting": "[15]", "result": "Dose-dependent-effect"}, {"measurement": "inhibition", "setting": "[16]", "result": "Dose-dependent-effect"}, {"measurement": "CL/F", "setting": "[17]", "result": 159, "unit": "mL/min/kg"}, {"measurement": "fold change (FC)", "setting": "[18]", "result": 200}, {"measurement": "Activity", "setting": "[19]", "result": "Active"}, {"measurement": "MIC", "setting": "[20]", "result": 0.3, "unit": "µg/mL"}, {"measurement": "Activity", "setting": "[21]", "result": "<3", "unit": "log10CFU"}, {"measurement": "MIC", "setting": "[22]", "result": 0.64, "unit": "µg/mL"}, {"measurement": "fractional inhibitory concentration index (FICI)", "setting": "[23]", "result": 0.7}, {"measurement": "AUC(0-inf)", "setting": "[24]", "result": 3150, "unit": "ng·h/mL"}, {"measurement": "Activity", "setting": "[25]", "result": "Non-toxic"}, {"measurement": "Cmax", "setting": "[26]", "result": 2010, "unit": "ng/mL"}, {"measurement": "Activity", "setting": "[27]", "result": "Active"}, {"measurement": "Activity", "setting": "[28]", "result": 45, "unit": "%"}, {"measurement": "Activity", "setting": "[29]", "result": 30, "unit": "%"}, {"measurement": "Activity", "setting": "[30]", "result": "inactive"}, {"measurement": "clearance", "setting": "[31]", "result": 176, "unit": "mL/min/kg"}, {"measurement": "MIC", "setting": "[32]", "result": 0.15, "unit": "µg/mL"}, {"measurement": "metabolised", "setting": "[33]", "result": 71, "unit": "%"}]}
